# Assay outcomes from PubChem.
# RGS4 pot: RGS4 potentiators or activators, primary screen, cell-based, HEK293 M3R inducible RGS4, calcium flux; carbachol calcium flux Fluo4; hits give low values; hit rate 0.92% among 310,000; B-score at 10 µM;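 active means B-score of the integrated calcium signal more than 4 SD below the library mean, with starting fluorescence not abnormally high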;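 further: negative B-score means reduced calcium response which marks RGS4 activation or potentiation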
#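 Assay system: HEK293 FlpIn-TREx cells, stable M3R, doxycycline-inducible RGS4 / Probe or stimulus: carbachol, ECmax concentration / Times: overnight RGS4 induction, 30 min dye load 37 °C, 20 min compound RT / Signal: kinetic calcium fluorescence imaging with Fluo4-AM dye, 2 µM / Measure: Agonist-evoked peak-minus-minimum fluorescence over baseline, integrated ratio, B score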
# MrgX1 antag: antagonists of human MrgX1 receptor, primary screen, HEK293 cells, Fluo-4 calcium flux | Mas-related G-protein coupled receptor member X1 (Homo sapiens), Q96LB2 | BAM8-22 antagonism; hits give low values | hit rate 1.3% among 310,000 | AID 588676, 2011 | B-score at 10 µM;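 active means calcium-response B-score plate-corrected more than 3 library SD below zero, starting fluorescence within 5 deviations, no agonist response on first addition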;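 further: peak minus trough fluorescence over baseline after final BAM8-22 challenge near maximal dose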
# Target sequence (Q96LB2 whole entry, looked up): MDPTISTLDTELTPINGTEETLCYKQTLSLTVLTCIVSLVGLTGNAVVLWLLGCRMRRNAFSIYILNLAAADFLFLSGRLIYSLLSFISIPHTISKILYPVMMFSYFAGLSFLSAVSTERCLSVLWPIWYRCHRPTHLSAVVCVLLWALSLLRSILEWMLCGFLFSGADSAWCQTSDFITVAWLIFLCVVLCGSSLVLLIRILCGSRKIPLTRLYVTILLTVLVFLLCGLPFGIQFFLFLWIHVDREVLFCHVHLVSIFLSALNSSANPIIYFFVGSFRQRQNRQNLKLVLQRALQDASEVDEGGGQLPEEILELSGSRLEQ
# RGS4 inh: RGS4 inhibitors, primary screen, cell-based, HEK293 M3R inducible RGS4, calcium flux. B-score at 10 µM. AID 463165, 2010. Fluo-4 calcium flux; hits give high values; triggered by carbachol at its EC20. hit rate 0.45% among 310,000. Regulator of G-protein signaling 4 (Homo sapiens), P49798;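 active means B-score, a plate-corrected calcium signal, over three deviations above library mean, with baseline fluorescence within five deviations of library mean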;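 further: RGS4 expression induced by doxycycline in cells with stable M3 receptor; B-score is computed from the integrated fluorescence ratio over baseline after carbachol; higher B-score means a larger calcium signal and so more RGS4 inhibition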
# Target sequence (P49798 whole entry, looked up): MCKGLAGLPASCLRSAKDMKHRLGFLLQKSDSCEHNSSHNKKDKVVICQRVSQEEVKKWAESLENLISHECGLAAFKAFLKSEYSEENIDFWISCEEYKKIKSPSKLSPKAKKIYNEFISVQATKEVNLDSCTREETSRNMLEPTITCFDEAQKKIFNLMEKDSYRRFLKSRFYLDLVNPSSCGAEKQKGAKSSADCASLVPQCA
# MrgX1 allo act: positive allosteric modulators of MrgX1, primary screen, HEK293 cells, Fluo-4 calcium flux; Mas-related G-protein coupled receptor member X1 (Homo sapiens), Q96LB2; B-score at 10 µM; FDSS; hits give high values; hit rate 0.63% among 310,000;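 active means plate-corrected calcium response at least 3 library SD above typical, normal starting fluorescence, not activating the receptor alone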;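 further: compound read alongside a low EC10 to EC30 dose of BAM8-22 agonist; peak minus trough fluorescence over baseline measured at the second addition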
# MrgX1 ag: agonists of human MrgX1 receptor, primary screen, HEK293 cells, Fluo-4 calcium flux | Mas-related G-protein coupled receptor member X1 (Homo sapiens), Q96LB2 | Fluo-4 calcium fluorescence, agonist mode; hits give high values | hit rate 0.44% among 310,000 | B-score at 10 µM;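 active means calcium response B-score plate-corrected fluorescence ratio at least 3 library SD, with starting fluorescence B-score inside 5 SD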
#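 Material: MrgX1-expressing HEK293 cells; input: 15,000 cells per well; doses: test compound given as first of three sequential additions; schedule: overnight plating before 1 h dye loading; technique: Fluo-4 NW calcium-flux fluorescence, kinetic read; evaluation: baseline-normalised fluorescence change ratio, B-scored; control set: plate-wise positive and negative controls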
# MrgX1 antag conf: MrgX1 receptor antagonists, duplicate retest, confirmation, HEK293 cells, Fluo-4 calcium flux. shares compounds with MrgX1 antag. BAM8-22 calcium flux; hits give low values. remaining BAM8-22 calcium response % of control (hits give low values), % at 10 µM. hit rate 19% among 2,300;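 active means remaining agonist calcium response no higher than 100% minus 3 SD of agonist-only control wells, with starting fluorescence near control levels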;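 further: agonist BAM8-22 given at a near maximal EC90 to ECmax level; peak minus minimum fluorescence divided by baseline after agonist addition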
# HEK293 Ca flux: nonspecific calcium signal in parental HEK293, confirmation, counter-screen for MrgX1 antagonist project, parental HEK293 cells, Fluo-4 calcium flux; hit rate 2% among 4,000; shares compounds with MrgX1 antag; AID 624111, 2012; fluorescence ratio F(max-min)/F0 at 10 µM; Fluo-4 calcium fluorescence, FDSS;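 active means duplicate-averaged calcium fluorescence ratio at least three times the standard deviation of buffer wells, a nonspecific response in parental cells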
# HEK293 Ca counter: calcium response in parental HEK293 cells, primary screen, counter-screen for MrgX1 allosteric activator project, cell-based, Fluo-4 calcium flux, duplicate. Fluo-4 fluorescence ratio; hits give high values. fluorescence ratio F(max-min)/F0 at 10 µM. shares compounds with MrgX1 antag. AID 624114, 2012. hit rate 0.4% among 4,000;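 active means calcium fluorescence ratio, averaged over duplicates, at least 3 SD of the buffer-well ratio, meaning a nonspecific response in receptor-free cells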;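 further: untransfected parental HEK293 lacking MrgX1 used as counterscreen for MrgX1 allosteric activators; fluorescence change taken during the second addition on a kinetic imager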
# HEK293 Ca cntr2: calcium response in parental HEK293 cells, primary screen, counter-screen for MrgX1 agonist project, cell-based, Fluo-4 calcium flux, duplicate, agonist mode; hit rate 8.7% among 4,000; shares compounds with MrgX1 antag; fluorescence ratio F(max-min)/F0 at 10 µM; Fluo-4 calcium fluorescence (FDSS); hits give high values;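 active means calcium fluorescence ratio at least three times the spread of buffer wells, meaning a non-specific response in parental cells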
# An asterisk follows results filed as active; i = inactive; . = not tested or not shown. A selection: hits, their analogues and other compounds. The true share with any hit is near 3.5%.
SMILES,RGS4 pot,MrgX1 antag,RGS4 inh,MrgX1 allo act,MrgX1 ag,MrgX1 antag conf,HEK293 Ca flux,HEK293 Ca counter,HEK293 Ca cntr2
O=C(CCNS(=O)(=O)c1ccc(Br)cc1)NC1CCCCC1,i,i,i,i,i,.,.,.,.
Oc1c(Br)cc(Br)cc1C=NCc1ccc(F)cc1,i,-5.2*,i,i,i,i,i,i,i
O=C(O)c1cc(Cl)c(Cl)cc1C(=O)NCc1ccco1,i,i,i,i,i,.,.,.,.
CCN1CCCC1CNC(=O)c1cc(NC(C)=O)c(N(C)C)cc1OC (stereo not given),i,-6.5*,i,i,i,i,i,i,i
Cc1ccc(-n2c(=O)cc(N3CCCCCC3)[nH]c2=O)cc1,i,-7.7*,i,i,i,i,i,i,i
CSc1nc(N)nc(-c2cccs2)c1C#N,i,i,i,i,i,.,.,.,.
Cc1cccc(CCNC(=O)c2cc(S(=O)(=O)N3CCCCC3)c[nH]2)c1,i,i,i,i,i,.,.,.,.
CC(=O)Nc1ccc(/C=N\NC(=O)CNS(=O)(=O)c2ccc([N+](=O)[O-])cc2)cc1,i,i,i,i,i,.,.,.,.
O=C1c2ccccc2C(Nc2ccc(S(=O)(=O)N3CCCCC3)cc2)N1Cc1ccco1 (stereo not given),i,-7.9*,i,i,i,i,i,i,i
CCN(CC)S(=O)(=O)c1cccc(-c2nnc(SCC(N)=O)n2C)c1,i,-6.7*,i,i,i,84%*,i,i,i
NS(=O)(=O)c1ccc(-n2nncc2C23CC4CC(CC(C4)C2)C3)cc1,i,-7.3*,i,i,i,i,i,i,i
N#CC1=C(N)OC2=C(C(=O)CCC2)C12CCC1(CC2)OCCO1,i,i,i,i,i,.,.,.,.
CCCCC(=O)NNC(=S)NC(=O)c1ccc([N+](=O)[O-])cc1,i,i,i,i,i,.,.,.,.
O=Cc1cn(-c2ccccc2)nc1-c1ccccc1,i,i,i,i,i,.,.,.,.
O=C1/C(=C\c2cc(Cl)c(O)c(Cl)c2)SC(=S)N1Cc1ccccc1,i,i,i,i,i,.,.,.,.
COc1ccc(C(=O)NCC(=O)OCC(=O)Nc2sccc2C#N)cc1OC,i,-4.6*,i,i,i,i,i,i,i
CCOC(=O)Cc1cnc(NC(=O)NC(C(=O)OCC)(c2ccccc2)C(F)(F)F)s1 (stereo not given),i,i,i,i,i,.,.,.,.
Cc1c(C#N)c2ccccc2n1CC(=O)NCC1CCCO1 (stereo not given),i,-5.1*,i,i,i,i,i,i,i
CCC(C(=O)N1CCN(c2ncccn2)CC1)c1ccccc1 (stereo not given),i,-4.6*,i,i,i,i,i,i,i
O=C1CC(C(=O)Nc2nccs2)C(c2ccccc2)O1 (stereo not given),i,-6.3*,i,i,i,i,i,i,i
CCO[C@@H]1OC(C(=O)Nc2ccccc2)=C[C@H](c2ccc(Br)cc2)[C@H]1CCCO,i,-10*,i,i,i,i,i,i,i
